The list is not random: actives were taken first. Their share in the collection is about 2.2%.
Ec RNAP inh: blocks E. coli RNA polymerase transcription | P0A8V2 | fluorescence transcription assay | inhibition, %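 (tested at 10 µM)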 | 0.2% of 62,000 active; in the data active = inhibition above about 20%;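 note: 0% = enzyme without compound and 100% = no enzyme blank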
Target sequence (P0A8V2 whole entry, looked up): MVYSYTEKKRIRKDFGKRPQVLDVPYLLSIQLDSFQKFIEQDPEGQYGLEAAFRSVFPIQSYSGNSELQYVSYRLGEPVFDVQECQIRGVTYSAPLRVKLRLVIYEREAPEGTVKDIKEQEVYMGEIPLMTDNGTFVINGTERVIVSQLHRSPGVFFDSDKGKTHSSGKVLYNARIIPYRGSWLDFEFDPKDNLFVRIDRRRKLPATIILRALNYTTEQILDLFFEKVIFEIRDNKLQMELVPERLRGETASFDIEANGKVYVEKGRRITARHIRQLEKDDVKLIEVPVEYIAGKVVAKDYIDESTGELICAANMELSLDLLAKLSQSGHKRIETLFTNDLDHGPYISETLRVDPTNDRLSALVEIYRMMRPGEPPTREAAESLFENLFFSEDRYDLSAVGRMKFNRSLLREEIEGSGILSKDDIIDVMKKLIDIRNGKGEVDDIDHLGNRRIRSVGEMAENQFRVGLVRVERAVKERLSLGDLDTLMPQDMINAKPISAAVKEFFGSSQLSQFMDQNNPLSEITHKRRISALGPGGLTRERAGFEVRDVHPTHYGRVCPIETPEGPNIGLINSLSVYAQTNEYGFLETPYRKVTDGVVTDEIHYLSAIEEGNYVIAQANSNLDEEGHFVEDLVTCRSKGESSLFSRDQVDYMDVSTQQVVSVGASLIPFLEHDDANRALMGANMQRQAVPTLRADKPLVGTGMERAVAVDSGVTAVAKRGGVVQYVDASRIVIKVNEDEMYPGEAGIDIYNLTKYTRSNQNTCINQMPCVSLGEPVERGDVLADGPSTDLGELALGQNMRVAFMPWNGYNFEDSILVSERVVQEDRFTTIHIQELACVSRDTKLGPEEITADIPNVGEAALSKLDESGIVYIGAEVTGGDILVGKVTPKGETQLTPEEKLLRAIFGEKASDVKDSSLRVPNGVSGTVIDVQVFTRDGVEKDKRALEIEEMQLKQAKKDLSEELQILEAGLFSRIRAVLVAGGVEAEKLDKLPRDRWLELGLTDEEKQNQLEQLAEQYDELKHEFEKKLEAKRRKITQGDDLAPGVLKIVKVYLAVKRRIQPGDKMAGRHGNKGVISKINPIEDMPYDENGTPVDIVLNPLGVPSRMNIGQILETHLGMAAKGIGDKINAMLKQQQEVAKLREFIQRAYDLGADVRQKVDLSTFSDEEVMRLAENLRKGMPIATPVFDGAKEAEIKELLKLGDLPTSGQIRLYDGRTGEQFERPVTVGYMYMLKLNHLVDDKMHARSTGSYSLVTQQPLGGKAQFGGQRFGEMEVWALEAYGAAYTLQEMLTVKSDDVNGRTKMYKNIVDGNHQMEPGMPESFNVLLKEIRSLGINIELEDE
RORa activator: activates the human nuclear receptor RORA; P35398; CHO-K1 Gal4-RORA LBD luciferase reporter, luminescence; percent increase over mock-subtracted basal signal; activation, % at 10 µM; 1.5% of 65,000 active; AID 560;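 active = activation above the mean of all tested compounds plus 3 SD, cut at about 49% in these data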;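 note: 0% = DMSO-treated RORA cells and 100% = added signal equal to DMSO minus mock-transfected cells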
SF-1 act: activates the human nuclear receptor SF-1. activation, % at 10 µM. Q13285. AID 522. CHO-K1 Gal4-SF-1 LBD luciferase reporter; % increase over DMSO SF-1-specific signal. 1.9% of 65,000 active;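 active = activation above the mean activation of all tested compounds plus 3 SD, cut at about 50% in these data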
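Material: Transient Gal4-SF-1 LBD reporter, CHO-K1 | Input: 4,000 cells/well | Dosing: One dose, 10 µM compound, 1% DMSO | Incubation: 20 h compound treatment, 37 °C | Detection: SteadyLite luciferase luminescence | Evaluation: Percent activation relative to DMSO median and mock-transfected background | Benchmarks: DMSO-treated SF-1-transfected cells as negative, DMSO-treated mock-transfected cells lacking SF-1 as background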
TNAP act mid DEA: activators of human TNAP at intermediate phosphate acceptor; P05186; purified TNAP, CDP-star luminescence, 100 mM DEA, 30 min; active compounds read high; scale: 0 levamisole-inhibited, 1 vehicle-only enzyme; activation factor at 20 µM; 64,000 tested, under 10 active;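 active = activation factor of at least 2 at 20 µM, relative to controls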
MT1-MMP txn act: activates MT1-MMP transcription; HT1080 MT1-MMP promoter luciferase reporter, luminescence, overnight; active compounds read high; activation factor at 10 µM; 0.16% of 86,000 active;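 active = activation factor of at least 2 for MT1-MMP transcription at 10 µM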
AP complement: alternative pathway complement inhibition, orthogonal assay; Human serum alternative complement pathway, LPS-coated ELISA, C3 deposition; tested in compound mixtures; 0.08% of 62,000 active; AID 1235; inhibition, % at 5 µM;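 active = inhibition above 30% in each of the two pooled mixtures holding the compound, so the lower value exceeds 30%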;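 note: 0% = serum in Mg-EGTA without compound and 100% = EDTA serum blank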
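Test system: human serum alternative complement pathway, C3 deposition on LPS-coated wells; also added: Plate-bound LPS; doses: 5 µM per compound in ten-compound mixtures; schedule: 1 h at 37 °C; detection: Anti-C3 ELISA, OD 450 nm; evaluation: percent inhibition of C3 deposition onto LPS; repeats: two pool placements per compound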
* marks the source's active call; other numbers are inactive results; / = no result given.

SMILES | Ec RNAP inh | RORa activator | SF-1 act | TNAP act mid DEA | MT1-MMP txn act | AP complement
Cc1ccc(/C=N/Nc2nc(Cl)c(Cl)cc2Cl)s1 | / | / | / | / | 2* | /
COc1ccc(NC(=O)c2oc3ccccc3c2C)c(OC)c1 | 4.3 | 62.3* | 57.5* | 0.9 | 1.5 | 5.2
O=C(c1ccco1)N1CCN(c2nnc(-c3ccccc3)c3ccccc23)CC1 | / | / | / | / | 1 | /
CCCC[C@@H]1C[C@H]1C(NS(=O)(=O)c1cccc2cccnc12)c1ccc(-c2ccccc2)cc1 (stereo partly drawn) | / | / | / | / | 1.3 | /
COc1ccc(NC(=O)c2cc(C3CC3)on2)c(OC)c1 | 9.1 | 18.4 | 56.3* | 0.8 | 1.4 | 6.7
CC(C)NC(=O)c1cc(-c2ccc(Br)cc2)on1 | 4.5 | 66.2* | 34.6 | 0.9 | 5.1* | 11.2
O=C(Nc1ccc2c(c1)oc1ccccc12)N1CCOCC1 | 6.9 | 26.7 | 52.2* | 1 | 1.6 | 15.1
COC(=O)c1ccc(OCC(O)CN(CC(C)C)CC(C)C)cc1 (stereo not drawn) | 2.2 | -2.3 | -14.3 | 0.9 | 1.1 | 3.6
O=C1OC(c2ccccc2)=C/C1=C/N1CCCCC1 | 4.8 | 71.4* | 21.6 | 0.9 | 1.5 | 6.0
Cc1ccc(NC(=O)Nc2ccc(F)cc2)nc1 | 0.6 | 25.4 | 82.9* | 0.9 | 1.8 | 10.1
CCn1cc(C(=O)Nc2nncs2)c(=O)c2cc(F)c(N3CCN(C(=O)c4ccco4)CC3)cc21 | -3.9 | 21.4 | 6.4 | 1 | 1.1 | 14.8
O=C(Nc1ccccc1)c1cc2ccccc2o1 | / | / | / | / | 0.6 | /
Cc1ccc(Cn2c(SCC(C)C)nc3c2c(=O)n(C)c(=O)n3C)cc1 | 3.2 | 5.7 | 3.9 | 0.9 | 1.1 | 0.7
CS/C(=N\S(=O)(=O)c1cccs1)NC(=O)CSc1nc2ccccc2s1 | 9.9 | 7.3 | 9.1 | 0.9 | 1.3 | 1.9
CCC1(C)Cc2c(sc3nc(NC)n(C)c(=O)c23)CO1 (stereo not drawn) | 1.3 | 17.4 | 4.6 | 0.9 | 1 | 35.3*
CCOC(=O)c1ccccc1NC(=O)c1cc2sccc2n1C | -3.9 | 11.6 | -5.7 | 0.9 | 1.1 | 14.1
N#Cc1c(N)nc(SCc2ccccn2)c(C#N)c1-c1cccs1 | -0.8 | -12.9 | -10.6 | 0.9 | 1.2 | 22.3
Fc1cccc(F)c1CSc1nc2ccccc2[nH]1 | / | / | / | / | 0.8 | /
CC1CCC(NC(=O)Cn2ncc3ccccc32)CC1 (stereo not drawn) | 14.9 | 34.0 | 52.0* | 0.8 | 1.6 | -9.1
CC(=O)C1=C(C)Nc2cc(C(F)(F)F)ccc2S1 | 62.1* | -13.3 | -6.0 | 0.9 | 1 | 16.1
COc1cccc(NC(=O)c2nnn(CCc3ccccc3)c2N)c1 | 5.1 | 53.1* | 83.8* | 0.8 | 1.4 | 14.0
Clc1ccc(OCc2nnc(-c3ccccc3Br)o2)c(Cl)c1 | 9.8 | 90.4* | 30.0 | 0.9 | 1.6 | 2.8
C/C(=N\O)c1c(C)c2ccccc2n1C | 5.7 | -5.7 | -4.6 | 0.9 | 1.1 | /
COc1ccccc1NC(=O)c1cc2ccccc2o1 | / | / | / | / | 2* | /
Cc1ccc(-c2cc(C(=O)N3CCN(c4ncccn4)CC3)c3ccccc3n2)cc1 | 5.5 | 25.5 | 53.7* | 0.9 | 1.4 | 9.9
SMILES | Ec RNAP inh | RORa activator | SF-1 act | TNAP act mid DEA | MT1-MMP txn act | AP complement
CN(CC(=O)N1CCc2ccccc21)S(=O)(=O)c1cccs1 | 10.5 | 52.3* | 55.1* | 0.9 | / | -0.5
CC1CCCC(C)N1C(=O)c1cc(-c2ccc(Cl)c(Cl)c2)on1 (stereo not drawn) | 1.4 | 76.0* | 26.3 | 0.9 | 1.3 | 1.4
CCOC(=O)c1cccc(NC(=O)c2cc3sccc3n2C)c1 | 4.0 | 36.0 | 55.2* | 0.9 | 1.5 | 5.0
COC(=O)[C@@]1(Cc2ccccc2)[C@H]2c3cc(C(=O)N4CCCC4)n(CCN4CCNC4=O)c3C[C@H]2CN1C(=O)c1ccccc1 | / | / | / | / | 1.1 | /
O=C(CN1C(=O)NC2(CCCCCC2)C1=O)c1ccc2c(c1)OCCO2 | 0.8 | 24.8 | 88.7* | 0.9 | 1.3 | 5.0
CC(=O)Oc1ccc(Oc2ccc(-c3noc(C)n3)cc2)cc1 | -2.5 | -6.6 | -12.8 | 1 | 1.5 | 18.4
Cc1cc(C)cc(OCc2nc3ncc(Br)cc3[nH]2)c1 | / | / | / | / | 1.1 | /
Cc1nc(Nc2ncc3c(n2)CCCC3=O)nc2ccccc12 | 10.9 | -21.3 | -6.6 | 0.9 | 1 | /
CC(C)NC(=O)c1cc2ccccc2o1 | / | / | / | / | 1.1 | /
Cc1cc(NC(=O)C2C3C(=O)N(CCC(C)C)C(C(=O)NCc4ccccc4)C34C=CC2(C)O4)no1 (stereo not drawn) | 3.6 | 2.0 | 6.2 | 0.9 | 1.2 | -0.9
COc1ccc(CCNC(=O)CSc2nc3ccccc3o2)cc1 | / | / | / | / | 1.1 | /
O=C(Nc1ccncc1)C1CCCN(S(=O)(=O)c2cccc3cccnc23)C1 (stereo not drawn) | 11.0 | 56.6* | 36.3 | 0.8 | / | 10.9
Cc1ccc(-c2nc(C#N)c(NCCc3ccccn3)o2)cc1 | 8.6 | 61.0* | 54.4* | 1 | 1.2 | -6.5
O=C(c1cccs1)N1CCC(c2ccccc2)C1 (stereo not drawn) | 13.9 | 48.8* | 29.9 | 0.9 | 1.5 | 5.8
O=C(Nc1ccc2ccccc2c1)c1cccnc1 | 13.5 | 73.1* | 65.8* | 0.9 | 1.3 | 7.4
CSc1nsc(SCC(=O)N2CCN(c3ccccc3)CC2)n1 | -1.8 | -16.9 | -16.1 | 1 | 1.1 | -3.0
Cc1ccccc1Cn1ccc(NC(=O)c2onc(C)c2Cl)n1 | 3.1 | 87.0* | 10.9 | 0.8 | 1.4 | 4.0
Cc1ccnc(NC(=O)Nc2ccc(F)cc2)c1 | 4.7 | 20.8 | 35.6 | 0.9 | / | 6.0
CC(NC(=O)c1cc2ccccc2o1)C(=O)O (stereo not drawn) | 44.2* | -26.5 | 1.1 | 1 | 1.1 | 21.6
COc1ccc(Cc2nc(-c3ccccn3)no2)cc1 | / | / | / | / | 1.6 | /
Cc1cccc(OCC(=O)N2CCC(c3ccccc3)C2)c1 (stereo not drawn) | -5.0 | 44.2 | 43.9 | 0.8 | 1.3 | -12.4
CCOc1ccc(-c2nc(C#N)c(NC3CC3)o2)cc1 | 6.8 | 62.8* | 8.7 | 0.9 | 1.2 | 18.6
Cc1sc(NC(=O)c2ccc(Br)s2)c(C(N)=O)c1C | / | / | / | / | 1.2 | /
COc1cccc(-c2nc(-c3ccccn3)no2)c1OC | 0.2 | 15.4 | 50.0* | 1 | 1.3 | 0.0
O=C(C1CCN(Cc2ccc(OCc3ccccc3)cc2)CC1)N1CCCC1 | 2.9 | -4.3 | 37.8 | 1 | 1.2 | 4.3
SMILES | Ec RNAP inh | RORa activator | SF-1 act | TNAP act mid DEA | MT1-MMP txn act | AP complement
O=C(Cc1ccccc1)Nc1nc(-c2cccs2)cs1 | -0.4 | 66.7* | 43.9 | 0.9 | 1.2 | 13.7
Nc1nc(SCc2ccccc2)ns1 | 4.2 | 23.8 | 55.0* | 0.9 | 1.4 | 4.8
COc1ccc(C(=O)Nc2nnc(C(F)(F)F)s2)cc1 | -5.9 | 46.5 | 57.3* | 0.9 | 1.4 | -26.0
COc1cccc(CN(C(=O)c2cc3ccccc3oc2=O)C2CC2)c1 | 1.4 | 52.5* | 16.8 | 0.8 | 1.6 | 2.7
CC(=O)OC(C(=O)NCc1ccco1)c1ccncc1 (stereo not drawn) | -3.4 | 1.7 | -3.1 | 1 | 1 | 12.9
COC(=O)c1c(NC(=O)CC2SCC(C(=O)OC)NC2=O)sc2c1CCCC2 (stereo not drawn) | / | 51.7* | 0.3 | 1 | 1 | /

Assay outcomes: PubChem BioAssay, several laboratories
